Experimental data published in ChEMBL document CHEMBL1123247, “Nucleoside conjugates. 7. Synthesis and antitumor activity of 1-beta-D-arabinofuranosylcytosine conjugates of ether lipids” (J Med Chem, 1986).

Legend:
Format in all cases: functional, Mus musculus
P388 [1] = test: Antitumor activity was determined against the ip implanted P388 leukemia in mice by percent increase in life span at 133 mg/kg (treatment of 1,5,9qd schedule) dosage; details: route intraperitoneal
In short: (§1)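 DBA/2J mice, 23-33 g, in groups of 6, were inoculated ip with 1×10^6 P388 cells on day 0. Dosing was ip from 24 h on the stated schedules, in 0.9% NaCl with 0.5% Tween-80 (sonicated solution or suspension). Survival was followed daily until death or 45 days. Median T/C was calculated from survivors per NCI protocols, with ILS = (T/C − 1) × 100.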

P388 [2] = test: Antitumor activity was determined against the ip implanted P388 leukemia in mice by change in […] at 60 mg/kg (1-5qd treatment schedule) dosage; details: route intraperitoneal
In short: (§2)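 P388 leukemia, 1×10^6 cells implanted ip on day 0 into DBA/2J mice, groups of 6 (wt 23-33 g). Dosing ip started 24 h post-inoculation, vehicle 0.9% NaCl containing 0.5% Tween-80. Animals were observed daily until death or 45 days. Outputs were weight change, median survival T/C from survivors per NCI protocols, and %ILS = (T/C − 1) × 100.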

P388 [3] = test: Antitumor activity was determined against the ip implanted P388 leukemia in mice by 45-day survivors in mice at 60 mg/kg (1-5qd treatment schedule) dosage; details: route intraperitoneal; in short: as §1
L1210 [4] = test: Antitumor activity against the ip implanted L1210 leukemia in mice expressed as optimal dose (1 qd treatment schedule) required to produce greatest increase in life span was determined
In short: (§3)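 DBA/2J mice, groups of 6 (23-28 g), were inoculated ip with 1 × 10^6 L1210 cells on day 0. Dosing was ip from 24 h, in 0.9% NaCl with 0.5% Tween-80 (sonicated solution or suspension). Mice were observed daily until death or day 45. Median survival T/C followed NCI protocols, and ILS = (T/C − 1) × 100. Active range means doses giving ILS ≥25%; optimal dose means greatest ILS.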

L1210 [5] = test: Antitumor activity against the ic implanted L1210 lymphoid leukemia in mice expressed as optimal dose (1-5qd treatment schedule) required to produce greatest increase in life span was determined
In short: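 DBA/2J mice, groups of 6 (26-32 g), got 1 × 10^5 L1210 cells ic on day 0. Dosing was ip starting 24 h later, as a sonicated solution or suspension in 0.9% NaCl with 0.5% Tween-80, over a wide dose range. Mice were followed daily until death. Median survival T/C was taken from survivors per NCI protocols, and ILS = (T/C − 1) × 100. Active range means doses giving ILS ≥25%; optimal dose means greatest ILS.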

P388 [6] = test: Antitumor activity was determined against the ip implanted P388 leukemia in mice by percent median survival rate (treated/control) at 133 mg/kg (treatment of 1,5,9qd schedule) dosage; >45.0/11.0; details: route intraperitoneal; in short: as §1
P388 [7] = test: Antitumor activity was determined against the ip implanted P388 leukemia in mice by change in […] at 133 mg/kg (treatment of 1,5,9qd schedule) dosage; details: route intraperitoneal; in short: as §2
P388 [8] = test: Antitumor activity against ip implanted P388 leukemia in mice expressed as active dose range (1 qd treatment schedule) required to produce increase in life span by >25% was determined; Range is 200-500
In short: (§4)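 P388 leukemia: 1 × 10^6 cells were given ip on day 0 to DBA/2J mice, groups of 6 (23-33 g). Treatment was ip from 24 h after inoculation, vehicle 0.9% NaCl with 0.5% Tween-80. Mice were observed daily until death or 45 days. Median survival T/C was calculated from survivors per NCI protocols, and ILS = (T/C − 1) × 100. Active range means doses giving ILS ≥25%; optimal dose means greatest ILS.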

P388 [9] = test: Antitumor activity was determined against the ip implanted P388 leukemia in mice by 45-day survivors in mice at 133 mg/kg (treatment of 1,5,9qd schedule) dosage; details: route intraperitoneal; in short: as §1
P388 [10] = test: Antitumor activity against the ip implanted P388 leukemia in mice expressed as optimal dose (1,5,9qd treatment schedule) required to produce greatest increase in life span was determined; design: unit: mg/kg; in short: as §4
P388 [11] = test: Antitumor activity against ip implanted P388 leukemia in mice expressed as active dose range (1-5qd treatment schedule) required to produce increase in life span by >25% was determined; Range is 40-80; in short: as §4
P388 [12] = test: (§5) Antitumor activity against the ip implanted P388 leukemia in mice expressed as optimal dose (1-5qd treatment schedule) required to produce greatest increase in life span was determined; design: unit: mg/kg; in short: as §4
L1210 [13] = test: Antitumor activity against the ip implanted L1210 leukemia in mice expressed as optimal dose (1-5qd treatment schedule) required to produce greatest increase in life span was determined; in short: as §3
P388 [14] = test: Antitumor activity was determined against the ip implanted P388 leukemia in mice by percent increase in life span at 60 mg/kg (1-5qd treatment schedule) dosage; details: route intraperitoneal; in short: as §1
P388 [15] = test: Antitumor activity against the ip implanted P388 leukemia in mice expressed as optimal dose (1 qd treatment schedule) required to produce greatest increase in life span was determined; in short: as §4
P388 [16] = test: as §5; in short: as §4
L1210 [17] = test: Antitumor activity was determined against the ip implanted L1210 leukemia in mice by change in […] at 400 mg/kg (treatment of 1qd schedule) dosage; details: route intraperitoneal
In short: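 DBA/2J mice, 6 per group (wt 23-28 g), inoculated ip with 1×10^6 L1210 cells on day 0. Treatment was given ip in 0.9% NaCl with 0.5% Tween-80, starting 24 h later. Weight change was taken on day 8. Mice were observed daily until death or 45 days. Median survival T/C and %ILS = (T/C − 1) × 100 came from survivors per NCI protocols, and 45-day survivors were counted.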

L1210 [18] = test: Antitumor activity was determined against the ip implanted L1210 leukemia in mice by percent increase in life span at 400 mg/kg (treatment of 1qd schedule) dosage; details: route intraperitoneal
In short: (§6)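 DBA/2J mice in groups of 6 (wt 23-28 g) were inoculated ip with 1×10^6 L1210 cells on day 0. Dosing was ip from 24 h, in 0.9% NaCl with 0.5% Tween-80 (conjugates sonicated), across a range of doses. Mice were observed daily until death or 45 days. Median T/C was computed from survivors per NCI protocols, and ILS = (T/C − 1)×100.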

P388 [19] = test: Antitumor activity was determined against the ip implanted P388 leukemia in mice by 45-day survivors in mice at 500 mg/kg (treatment of 1qd schedule) dosage; details: route intraperitoneal; in short: as §1
P388 [20] = test: Antitumor activity was determined against the ip implanted P388 leukemia in mice by percent increase in life span at 200 mg/kg (treatment of 1-5qd schedule) dosage; details: route intraperitoneal; in short: as §1
P388 [21] = test: Antitumor activity was determined against the ip implanted P388 leukemia in mice by percent increase in life span at 500 mg/kg (treatment of 1qd schedule) dosage; details: route intraperitoneal; in short: as §1
P388 [22] = test: Antitumor activity was determined against the ip implanted P388 leukemia in mice by change in […] at 500 mg/kg (treatment of 1qd schedule) dosage; details: route intraperitoneal; in short: as §2
L1210 [23] = test: Antitumor activity was determined against the ip implanted L1210 leukemia in mice by 45-day survivors in mice at 400 mg/kg (treatment of 1qd schedule) dosage; details: route intraperitoneal; in short: as §6

Structure (SMILES): CCCCCCCCCCCCCCCC(=O)OC[C@H](COP(=O)(O)OP(=O)(O)OC[C@H]1O[C@@H](n2ccc(N)nc2=O)[C@@H](O)[C@@H]1O)OC(=O)CCCCCCCCCCCCCCC
- ILS (P388 [1]): >309
- Weight change (P388 [2]): -1.92 g mouse-1
- Survivors (P388 [3]): 5
- Optimal dose (L1210 [4]): 300 mg/kg/day
- Optimal dose (L1210 [5]): 80 mg
- T/C (P388 [6]): >45%
- Weight change (P388 [7]): -1.43 g mouse-1
- Active dose range (P388 [8]): 200 mg/kg/day
- Survivors (P388 [9]): 4
- Optimal dose (P388 [10]): 133 mg
- Active dose range (P388 [11]): 40 mg/kg/day
- Optimal dose (P388 [12]): 60 mg
- Optimal dose (L1210 [13]): 40 mg
- ILS (P388 [14]): >309
- Optimal dose (P388 [15]): 500 mg

Structure (SMILES): Nc1ccn([C@@H]2O[C@H](CO)[C@@H](O)[C@@H]2O)c(=O)n1 [CYTARABINE]
- Optimal dose (L1210 [4]): 400 mg/kg/day
- Optimal dose (L1210 [5]): 300 mg
- Optimal dose (P388 [16]): 200 mg
- Weight change (L1210 [17]): 2.37 g mouse-1
- ILS (L1210 [18]): 19
- Survivors (P388 [19]): 0
- Optimal dose (L1210 [13]): 200 mg
- ILS (P388 [20]): 109
- ILS (P388 [21]): 36
- Weight change (P388 [22]): 0.72 g mouse-1
- Survivors (L1210 [23]): 0
- Optimal dose (P388 [15]): 500 mg

Structure (SMILES): CCCCCCCCCCCCCCCCOCC(COP(=O)(O)OP(=O)(O)OC[C@H]1O[C@@H](n2ccc(N)nc2=O)[C@@H](O)[C@@H]1O)OC(=O)CCCCCCCCCCCCCCC (mixture of isomers)
- ILS (P388 [1]): >309
- Optimal dose (L1210 [4]): 400 mg/kg/day
- Optimal dose (L1210 [5]): 100 mg
- Optimal dose (P388 [16]): 60 mg
- T/C (P388 [6]): >45%
- Weight change (P388 [7]): -0.25 g mouse-1
- Weight change (L1210 [17]): 1.47 g mouse-1
- Survivors (P388 [9]): 4
- Optimal dose (P388 [10]): 133 mg
- ILS (L1210 [18]): 293
- Optimal dose (L1210 [13]): 80 mg
- Survivors (L1210 [23]): 0
- Optimal dose (P388 [15]): 300 mg

Structure (SMILES): CCCCCCCCCCCCCCCCCCOCC(COP(=O)(O)OP(=O)(O)OC[C@H]1O[C@@H](n2ccc(N)nc2=O)[C@@H](O)[C@@H]1O)OC(=O)CCCCCCCCCCCCCCC (mixture of isomers)
- Weight change (P388 [2]): -0.12 g mouse-1
- Survivors (P388 [3]): 0
- Optimal dose (L1210 [4]): 400 mg/kg/day
- Weight change (L1210 [17]): -1 g mouse-1
- Active dose range (P388 [8]): 200 mg/kg/day
- Optimal dose (P388 [10]): 67 mg
- Active dose range (P388 [11]): 40 mg/kg/day
- ILS (L1210 [18]): 257
- Survivors (P388 [19]): 4
- Optimal dose (P388 [12]): 60 mg
- Optimal dose (L1210 [13]): 100 mg
- ILS (P388 [21]): >309
- ILS (P388 [14]): 109
- Weight change (P388 [22]): -0.07 g mouse-1
- Survivors (L1210 [23]): 0
- Optimal dose (P388 [15]): 500 mg
